Source: PMC9226493 (Nucleic Acids Research, 2022)

Tests used:
[1] = test system: UPEC 536; assay: Minimal inhibitory concentration; assay type: cell-based, Escherichia coli; conditions: (KFF)3K-conjugated 10mer PNAs at concentrations ≤10 μM, 24 h
[2] = test system: UPEC 536; assay: Killing time kinetics; assay type: cell-based, Escherichia coli; conditions: 1.25 μM, UPEC 536 10^5 cfu/ml, within 24 h
[3] = test system: acpP^91::gfp RNA; assay: In vitro translation of acpP::gfp RNA, western blot of AcpP1-17-GFP; assay type: biochemical, Escherichia coli; conditions: 10-molar excess of PPNA over template RNA; performed two times; listed as (KFF)3K-acpP
Summary of the method: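 Target-gene fragment fused to gfp by overlap PCR, then T7 in vitro transcribed (3 h 45 min, 37°C; then DNase) and checked on 6% PAA/7 M urea gels. Heat-denatured RNA (1 pmol, 100 nM final) was pre-incubated with test compound at 37°C for 5 min. It was then translated in PURExpress for 2 h at 37°C. Water served as control. Analysis: 12% SDS-PAGE, anti-GFP western, Ponceau loading check, ImageJ signal relative to control.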

KFFKFFKFFK [nusG 10mer PPNA]
growth inhibition of UPEC 536 [1]: did not trigger complete growth inhibition

KFFKFFKFFK [scrambled 10mer PPNA]
abundance of living bacterial cells compared to the water control [2]: did not affect the abundance of living bacterial cells

KFFKFFKFFK [acpP 10mer PPNA]
effect on in vitro synthesis of AcpP1-17-GFP [3]: substantially inhibited

KFFKFFKFFK [csrA 10mer PPNA]
growth inhibition of UPEC 536 [1]: did not trigger complete growth inhibition

KFFKFFKFFK [yidC 10mer PPNA]
growth inhibition of UPEC 536 [1]: did not trigger complete growth inhibition
